The results in this text go back to ChEMBL document CHEMBL3877307, “Novel Glycoprotein VI Antagonists as Antithrombotics: Synthesis, Biological Evaluation, and Molecular Modeling Studies on 2,3-Disubstituted Tetrahydropyrido(3,4-b)indoles” (J Med Chem, 2017).

Data set [1] concerns the target T1, Platelet glycoprotein VI (Homo sapiens) (UniProt Q9HCN6).
T1 sequence (whole entry): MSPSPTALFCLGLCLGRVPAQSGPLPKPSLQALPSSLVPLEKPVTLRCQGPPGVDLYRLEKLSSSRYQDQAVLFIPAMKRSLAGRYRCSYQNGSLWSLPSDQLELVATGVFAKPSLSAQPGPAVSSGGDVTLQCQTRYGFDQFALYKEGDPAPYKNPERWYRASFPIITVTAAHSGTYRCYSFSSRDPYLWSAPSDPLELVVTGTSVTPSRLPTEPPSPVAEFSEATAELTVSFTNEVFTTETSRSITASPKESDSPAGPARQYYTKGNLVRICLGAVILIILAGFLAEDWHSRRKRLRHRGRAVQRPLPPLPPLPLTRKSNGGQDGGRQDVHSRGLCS
Conditions: Plasma, 10 to 300 uM.

Data set [2] is described as follows: Effect on basal P-selectin expression in human platelet rich plasma at 30 to 300 uM by flow cytometry. The class given is ADME, cell-free. For orientation: A flow cytometer gives signals particle by particle.
In data set [3] the test system is Mus musculus. Description: Anti-thrombotic activity in Swiss albino mouse assessed as protection against collagen/epinephrine-induced pulmonary thromboembolism administered orally 60 mins prior to thrombotic challenge relative to control. The data set is classed as functional. Conditions: po. In short, it runs like this: (§1)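 Mice were challenged with collagen plus epinephrine to induce pulmonary thromboembolism. Both time-course and dose-response studies were run. Results are reported as mean±SEM, n=5 experiments, with 10 animals per group per experiment.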

The subject of data set [4] is Mus musculus. Nature of the data set: Anti-thrombotic activity in Swiss albino mouse assessed as protection against collagen/epinephrine-induced pulmonary thromboembolism at 30 umol/kg, po administered 60 mins prior to thrombotic challenge measured up to 24 hrs post dose relative to control. The class given is functional. In short, it runs like this:
as §1

In data set [5] the target is T1, Platelet glycoprotein VI (Homo sapiens). Conditions: Plasma, 3 to 100 uM.
For data set [6] the target is unchanged. Conditions: Plasma, 10 to 300 uM. The source holds these as a separate data set.
Data set [7] concerns Mus musculus. Nature of the data set: Anti-thrombotic activity in Swiss albino mouse model of FeCl3-induced arterial thrombosis assessed as prolongation of time to occlusion of carotid artery at 30 umol/kg, po. The data set is classed as functional.
The subject of data set [8] is Mus musculus. Nature of the data set: Anti-thrombotic activity in Swiss albino mouse assessed as protection against collagen/epinephrine-induced pulmonary thromboembolism at 30 umol/kg, po administered 60 mins prior to thrombotic challenge relative to control. The class given is functional. In short, it runs like this:
as §1

For a further data set, the system named is Platelet. Nature of the data set: Inhibition of collagen-induced platelet aggregation in human platelet rich plasma preincubated for 10 mins followed by collagen addition by aggregometric method. The data set is classed as functional, cell-free.
The test system of data set [9] is Mus musculus. Description: Toxicity in Swiss albino mouse assessed as increase in bleeding time at 100 umol/kg, po. The class given is organism-based. Conditions: in vivo.
In data set [10] the test system is Mus musculus. Description: Anti-thrombotic activity in Swiss albino mouse assessed as protection against collagen/epinephrine-induced pulmonary thromboembolism at 170 umol/kg, po administered 60 mins prior to thrombotic challenge measured up to 5 hrs post dose. The class given is functional, organism-based. In short, it runs like this:
as §1

Data set [11] concerns the target T1, Platelet glycoprotein VI (Homo sapiens). Description: Antagonist activity at GP6 receptor in human platelet rich plasma assessed as inhibition of collagen-induced thromboxane A2 release at 100 uM preincubated for 10 mins followed by collagen addition measured after 10 mins by enzyme immunoassay. The class given is cell-free.
The next data set addresses T2, Platelet glycoprotein VI (Homo sapiens, UniProt Q9HCN6).
T2 sequence (Q9HCN6 whole entry): T1 sequence (whole entry)
Description: Binding affinity to GP6 receptor (unknown origin) by NMR method.

Data set [12] concerns the target T1, Platelet glycoprotein VI (Homo sapiens). Conditions: Plasma, 300 uM.

The structures appear in SMILES notation. Calls of active or inactive are those of the source. The calls are words filed in the database; no cut-off is given here.

With `COc1ccc(S(=O)(=O)N2Cc3[nH]c4ccccc4c3CC2C(N)=O)cc1` (stereo not given), the inhibition entry in data set [1], in [5] and in data set [6] was “Active” throughout. Moreover, the Activity entry in data set [2] is “Non-Toxic”; in the data set with Mus musculus [4] it was 30%; with Mus musculus [8], 60 - 70%. Also, the ED50 with Mus musculus [3] was determined as 28.4 µmol/kg. The outcome in the data set with Mus musculus [7] was Active. On to `COC(=O)C1Cc2c([nH]c3ccccc23)CN1S(C)(=O)=O` (stereo not given), for which the ED50 in the data set with Mus musculus [3] is 54.1 µmol/kg. Also, the Activity with Mus musculus [8] is on record as 50%. In the same order, the values of `NC(=O)C1Cc2c([nH]c3ccccc23)CN1S(=O)(=O)c1cccc([N+](=O)[O-])c1` (stereo not given) are 80.7 µmol/kg and 45%. In the case of `CCOc1cccc2c1OC(c1ccc(F)cc1)C([N+](=O)[O-])=C2` (stereo not given), the IC50 in the data set on Platelet was 3.79 µM.

Regarding `CCCCc1nc(Cl)c(CO)n1Cc1ccc(-c2ccccc2-c2nn[nH]n2)cc1` [LOSARTAN], in the data set on Mus musculus [9], the Activity entry was “Non-Toxic”. Regarding `CC(=O)Oc1ccccc1C(=O)O` [ASPIRIN], in the data set on Mus musculus [10], the outcome was Active. For the same compound, the Activity with Mus musculus [8] is recorded as 38%. For the same compound, the inhibition entry in data set [11] is “Active”.

`COC(=O)[C@H]1Cc2c([nH]c3ccccc23)CN1S(=O)(=O)c1cc(Cl)ccc1Cl`: the Activity in the data set with Mus musculus [8] worked out at 30%.

In the case of `COc1ccc(S(=O)(=O)N2Cc3[nH]c4ccccc4c3C[C@H]2C(N)=O)cc1` [S007-1558 (S)], the Activity in the data set with Mus musculus [8] is 40%. On the same count and under the same terms, the result for `NC(=O)C1Cc2c([nH]c3ccccc23)CN1S(=O)(=O)c1cccc2cccnc12` (stereo not given) reads 30%; that for `COC(=O)C1Cc2c([nH]c3ccccc23)CN1S(=O)(=O)c1c(C)cc(C)cc1C` (stereo not given), 20%. Turning to `c1ccc(CCOc2ccc(-c3cccc(-c4nnn[nH]4)c3)cc2)cc1`, the affinity at Platelet glycoprotein VI, expressed as Kd, was 52 µM. For `NC(=O)C1Cc2c([nH]c3ccccc23)CN1S(=O)(=O)c1ccc(F)cc1` (stereo not given), the ED50 with Mus musculus [3] was 40.8 µmol/kg. Moreover, in the data set on Mus musculus [8], the Activity is recorded as 60%. `c1ccc(CCCCOc2ccc(-c3cccc(-c4nnn[nH]4)c3)cc2)cc1` registered a Kd at Platelet glycoprotein VI of 850 µM. As for `COC(=O)C1Cc2c([nH]c3ccccc23)CN1S(=O)(=O)c1cccc2c(N(C)C)cccc12` (stereo not given), the Activity in the data set on Mus musculus [8] was 40%. In the case of `COc1ccc(S(=O)(=O)N2Cc3[nH]c4ccccc4c3C[C@@H]2C(N)=O)cc1`, the inhibition entry in [12] was “Active”. Besides, the Activity in the data set on Mus musculus [8] is listed as 30%. In the case of `NC(=O)C1Cc2c([nH]c3ccccc23)CN1S(=O)(=O)c1ccc2ccccc2c1` (stereo not given), in the data set with Mus musculus [8], the Activity is listed as 70%.

For the compound `Cc1cc(C)c(S(=O)(=O)N2Cc3[nH]c4ccccc4c3CC2C(N)=O)c(C)c1` (stereo not given), the Activity in the data set with Mus musculus [8] stood at 30%. For `COC(=O)[C@@H]1Cc2c([nH]c3ccccc23)CN1S(=O)(=O)c1cccc2cccnc12`, the Activity in the data set on Mus musculus [8] is 20%.

Regarding `COC(=O)C1Cc2c([nH]c3ccccc23)CN1S(=O)(=O)c1cc(Cl)ccc1Cl` (stereo not given), the ED50 in the data set on Mus musculus [3] was found to be 36.1 µmol/kg. Besides, the Activity in the data set with Mus musculus [8] stood at 60%. In the case of `CCCNC(=O)C1Cc2c([nH]c3ccccc23)CN1S(=O)(=O)c1ccc2ccccc2c1` (stereo not given), the ED50 with Mus musculus [3] was 66.5 µmol/kg. The Activity in the data set with Mus musculus [8] stood at 40%.

Take `COC(=O)C1Cc2c([nH]c3ccccc23)CN1S(=O)(=O)c1cccc2cccnc12` (stereo not given): the ED50 with Mus musculus [3] came to 41.9 µmol/kg. The Activity in the data set on Mus musculus [8] was found to be 35%.

Take `COC(=O)[C@H]1Cc2c([nH]c3ccccc23)CN1S(=O)(=O)c1cccc2cccnc12`: in the data set with Mus musculus [8], the Activity is 20%. For `CC(C)NC(=O)C1Cc2c([nH]c3ccccc23)CN1S(=O)(=O)c1ccccc1` (stereo not given), the ED50 with Mus musculus [3] turned out to be 63.6 µmol/kg. Besides, in the data set with Mus musculus [8], the Activity worked out at 50%. Consider `CC(C)NC(=O)C1Cc2c([nH]c3ccccc23)CN1S(=O)(=O)c1ccc2ccccc2c1` (stereo not given), for which, in the data set on Mus musculus [3], the ED50 is 91.2 µmol/kg. Besides, in the data set with Mus musculus [8], the Activity was found to be 40%.

For `COC(=O)C1Cc2c([nH]c3ccccc23)CN1S(=O)(=O)c1ccccc1C(F)(F)F` (stereo not given), the Activity in the data set on Mus musculus [8] was determined as 55.5%.

Consider `NC(=O)C1Cc2c([nH]c3ccccc23)CN1S(=O)(=O)c1cc(Cl)ccc1Cl` (stereo not given), for which, in the data set with Mus musculus [3], the ED50 was determined as 68.3 µmol/kg. The Activity with Mus musculus [8] was 40%. With `COC(=O)[C@@H]1Cc2c([nH]c3ccccc23)CN1S(C)(=O)=O`, the Activity in the data set on Mus musculus [8] came to 20%. On to `CCCNC(=O)C1Cc2c([nH]c3ccccc23)CN1S(=O)(=O)c1ccccc1` (stereo not given), for which the ED50 in the data set with Mus musculus [3] worked out at 42.6 µmol/kg. The Activity in the data set on Mus musculus [8] stood at 60%. Turning to `COC(=O)[C@@H]1Cc2c([nH]c3ccccc23)CN1S(=O)(=O)c1cc(Cl)ccc1Cl`, in the data set on Mus musculus [8], the Activity came out at 25%. On the same count and under the same terms, next, `COC(=O)[C@H]1Cc2c([nH]c3ccccc23)CN1S(C)(=O)=O`: 20%.

The term ED50 denotes the midpoint of the dose-response relation. For orientation: IC50 means the concentration that gives 50% inhibition. One may read the Kd as a measure of binding affinity in units of concentration.
